High-throughput results from PubChem BioAssay.
Lung fibro prol: antiproliferative effect on LL 47 fibroblasts – human, LL 47 cells, CellTiter-Glo luminescence, primary screen | LL 47 human lung fibroblast viability, ATP luminescence; active compounds read low | 85,000 tested, 1.1% active | AID 719, 2007 | viability, % at 10 µM;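 active means viability at or below 50% in the single dose screen; inactive means viability above 50%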;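 further: compound exposure lasted 72 h before the ATP readout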
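Times – overnight cell rest, 72 h compound treatment at 37 °C · Test system – human lung fibroblast line LL 47, low passage · Amount – 1,150 cells in each well · Controls – cell-only wells, no compound · Doses – 0.1% DMSO in all compound wells · Measured by – CellTiter-Glo luminescence · Buffer or medium – IMEM plus 15% FBS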
Jurkat viability: cytotoxicity toward Jurkat T cells, primary screen, cytotoxicity control, cell-based, Jurkat E6.1, 60K MLSMR library; Jurkat E6.1 viability, ATP luminescence, 48 h; inhibition, % at 4 µM; 56,000 tested, 1.2% active; AID 463, 2006;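 active means inhibition above the mean inhibition of all tested compounds plus 3 SD, cut at about 28% in these data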
H69AR growth 86K: proliferation blockers of H69AR lung cancer cells, primary screen, cell-based, human, 86K library | H69AR lung tumor viability, ATP luminescence, 72 h; active compounds read low | viability, % at 10 µM | 85,000 tested, 6% active;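 active means viability at or below 40%; inactive means viability above 40%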;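 further: multidrug resistant small cell line overexpressing MRP-1 efflux transporter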
HUVEC inhibit: inhibitors of HUVEC proliferation, primary screen, cell-based, 384-well. CellTiter-Glo luminescence, 72 h; active compounds read low. 86,000 tested, 1.1% active. viability, % at 10 µM (by protocol);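 active means viability at or below 30%; inactive means viability above 30%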
Numbers stand for hits; 0 = inactive; - = not tested or not shown. The list is not random: actives were taken first. Their share in the collection is about 6.4%.

SMILES	Lung fibro prol	Jurkat viability	H69AR growth 86K	HUVEC inhibit
CCOC(=O)N1CCN(C(=O)CSCC(=O)Nc2nc(-c3ccc(-c4ccccc4)cc3)cs2)CC1	0	-	0.7	0
CCC(=O)N[C@@H]1CC(C(C)(C)NC(=O)CC)CC=C1C (some centres not stated)	0	-	0	0
CCOC(=O)C1=C(CSc2nc3c(cc2C#N)CN(C)CC3)OC(N)=C(C#N)C1c1ccc(Cl)cc1 (configuration not stated)	0	-	35.6	0
Cc1nc2sc3c(c2c2nnc(SCC(=O)NCc4ccco4)n12)CCCC3	-	0	-	-
Cc1ccc(S(=O)(=O)NCCCN2CCOCC2)c(C)c1	0	-	0	0
CN(C)CCCC1(O)c2ccccc2C=Cc2ccccc21	0	-	0	0
COc1ccc(C2=CC(c3ccc(F)cc3)n3nnnc3N2)cc1 (configuration not stated)	0	0	0	0
CCOC(=O)CSc1nsc(SCC(=O)OCC)c1C#N	0	-	0	0
COc1ccc(C2=NOC(C(=O)NCc3ccco3)C2)cc1 (configuration not stated)	0	-	25	0
CCc1ccc(Nc2cc(=O)n(C3CCCCC3)c(=O)[nH]2)cc1	0	0	16	0
CCOC(=O)c1c(C)oc2c(F)c(F)c(F)c(F)c2c1=O	0	0	-	8.7
Cc1ccc(O)c(C(=O)c2cc(C#N)c(=O)n(CC3CCCO3)c2)c1 (configuration not stated)	0	0	0	0
Cc1cc(NCC2CCCO2)n2c(nc3ccccc32)c1C#N (configuration not stated)	0	-	0	0
Cc1ccc(-c2nn(CC(=O)Nc3ccc4c(c3)nc3n4CCOC3)c(=O)c3ccccc23)cc1	0	0	0	0
CCc1ccc(CCC(=O)Nc2sc3c(c2C#N)CCCC3)o1	0	89	33	0
O=C(N/N=C\c1cc(Br)cs1)C1COc2ccccc2O1 (configuration not stated)	0	-	27.1	0
O=C(O)CN1C(=O)SC(Nc2ccccc2C(=O)O)C1=O (configuration not stated)	0	-	0	0
C=CCn1c(SCc2c(C)noc2C)nc2ccccc2c1=O	43	-	20	0
Nc1ccc2nc(-c3cc(Cl)c(N)c(Cl)c3)[nH]c2c1	0	-	35	0
C/C(=C\C(=O)c1ccncc1)Nc1ccccc1O	0	0	23.3	0
CCOc1ccc(S(=O)(=O)N2CCN(c3ccccc3)CC2)c2cccnc12	0	0	0	0
O=C(Cc1ccc(Cl)cc1)Nc1ccc2oc(-c3ccncc3)nc2c1	8.1	0	32	18
O=C(CCSc1ccc(Cl)cc1)N1CCN(c2ncccn2)CC1	44.8	0	0	0
COC(=O)C1=C(C)N(c2ccc(Cl)c(Cl)c2)C(=O)C1	0	64	0	0
C#CCn1c(=NC(=O)c2ccc(Br)s2)sc2cccc(OC)c21	38	-	2.6	0
SMILES	Lung fibro prol	Jurkat viability	H69AR growth 86K	HUVEC inhibit
COC(=O)C1CN(S(=O)(=O)c2ccccc2)CCN1S(=O)(=O)c1ccccc1 (configuration not stated)	0	-	0	0
COC(=O)C1=C(O)/C(=C\c2ccc(CNC(=O)C(=O)Nc3ccc(C)cc3)o2)N=C1C	24.9	-	25.4	0
C=C(C)Cn1c(SCCN2CCOCC2)nc2c1c(=O)[nH]c(=O)n2C	0	-	0	0
Cc1ccc(Nc2nc(N)nc(CN3CCN(Cc4ccc5c(c4)OCO5)CC3)n2)cc1	0	0	0	0
O=C(c1ccc2c(=O)n(Cc3ccc4c(c3)OCO4)c(=S)[nH]c2c1)N1CCCCC1	0	-	35	0
Cc1cc(NC(=O)c2cc(-c3ccncc3)nc3c(C)cccc23)no1	0	78	24	0
CCOc1ccc2nc(Cl)c(/C=C/C(=O)c3ccco3)cc2c1	0	-	8.9	0
CC(C)NS(=O)(=O)c1ccc(OCC(=O)Nc2ccc(F)cc2F)cc1	0	-	0	0
CC(C)OC(=O)c1c2nc3ccccc3nc2n2c1[nH]c(=O)c1ccccc12	0	-	33	0
O=C(CSc1nc2c(c(=O)n1-c1ccc(Br)cc1)SCC2)NCc1ccco1	0	-	0	0
CCN=c1scc(-c2ccco2)n1/N=C/c1ccc(OC)c(O)c1	0	-	0	0
O=C(CSc1ncnc2sc3c(c12)CCCCC3)NCc1ccco1	0	37.6	27.4	0
Cn1cc(/C=N/n2cnc3scc(-c4ccccc4)c3c2=O)c2ccccc21	0	41	28	0
CC(C)C1C(c2ccccc2)N(C)C(c2ccccc2)CC1(O)c1ccccc1 (configuration not stated)	0	-	19.7	0
COc1ccc(CC(=O)NCc2ccco2)cc1OC	0	-	0	0
CCNc1ccc2c(Cl)cc(=O)oc2c1	0	0	37	0
CCOc1cccc(-c2nc(C(N)=O)c3[nH]c(=O)n(-c4cccc(Cl)c4)c3n2)c1O	-	0	-	-
Cn1c(COc2ccccc2)nnc1SCCC(=O)Nc1ccccc1	0	0	0	0
COC(=O)c1cc(=O)n(CCc2ccccc2)c(=Nc2ccc(F)cc2)s1	0	-	1.3	0
Nc1ccc2nc(-c3ccc(Cl)cc3)[nH]c2c1	0	0	17	0
COC(=O)c1cn(CC(=O)N2CCCCCC2)c2ccccc12	0	0	0	0
Cc1nc2sc(C(c3ccc(C(C)C)cc3)N3CCN(CCO)CC3)c(O)n2n1 (configuration not stated)	0	0	0	0
COc1ccc(OC)c(S(=O)(=O)N2CCC(C(=O)NCc3ccccc3)CC2)c1	0	0	0	0
Cn1c(=NC(=O)CCl)sc2ccccc21	2.4	-	1.4	0
CC(C)c1ccc(-c2nc(N3CCCCCC3)nc3n[nH]c(N)c23)cc1	0	-	0	0
SMILES	Lung fibro prol	Jurkat viability	H69AR growth 86K	HUVEC inhibit
COc1ccc2c(c1)C1(Nc3ccccc3-c3nc4ccccc4n31)C(=O)N2C (configuration not stated)	-	0	37	0
Nc1nnnn1/N=C/c1cc(Cl)cc(Cl)c1OCc1ccc(Cl)cc1Cl	0	-	21.5	0
O=[N+]([O-])c1ccc(/C=N/Nc2nc(N3CCCCCC3)nc(N3CCCCCC3)n2)o1	0	-	28.5	0
Cc1ccc(Cn2ccc(NC(=O)CCSc3nc(-c4ccco4)cc(C(F)(F)F)n3)n2)cc1	0	0	14.3	0
CCOC(=O)c1cc(NC(=O)CSc2nnc(CN3CCOCC3)n2C)ccc1Cl	0	-	0	0
Cn1c(-c2ccc3c(c2)OCO3)cnc1NCc1ccccc1	0	0	24	0
CC(OC(=O)c1ccncc1)C(=O)Nc1cccc(Cl)c1 (configuration not stated)	0	0	0	0
COCCOC(=O)c1[nH]c2c(c1C)C(=O)CC(c1cc(OC)ccc1OC)C2 (configuration not stated)	-	65.3	-	-
COc1ccc(OC)c(S(=O)(=O)N2CCC(C(=O)N3CCc4ccccc4C3)CC2)c1	0	0	35.8	0
Cc1cc(NC(=O)c2cc(-c3cccs3)nc3ccccc23)no1	-	0	-	-
